Measurements of several laboratories.
Protocols differ between the studies behind these lines.
Target: Angiopoietin-1 receptor (TEK, Homo sapiens, UniProt Q02763)

SMILES	assay	conditions	remaining binding [%]
N[C@@H]1CCN(c2nccc(-c3cnn4ncccc34)n2)C1	binding	1 µM	98
C[C@@H]1CN(c2ccc3ncc(-c4ccc5[nH]nc(C6CC6)c5c4)n3n2)C[C@H](C)O1	binding, competition with immobilised ligand	50 nM	99
CCS(=O)(=O)c1cc2cc(C[C@@](O)(CC(C)(C)c3ccc(F)cc3C(N)=O)C(F)(F)F)[nH]c2cn1	cell-free assay, competition with immobilised ligand	1 µM	94
C[C@@H](c1ccc(-n2cnc3c(N)ncnc32)cc1)N1CCc2nn(C)c(Cc3ccccc3)c2C1=O	binding, competition with immobilised ligand	0.1 µM	81
O=C(c1ccc(Nc2nccc(-c3cc4ccccc4s3)n2)cc1)N1CCC(N2CCCC2)CC1	binding, competition with immobilised ligand	1 µM	31
Cc1cnn2ncc(-c3ccnc(N(C)C)n3)c2c1	binding	1 µM	100
CNC(=O)[C@@H]1CC[C@@H](n2c(-c3ccc4cnccc4c3)nc3ccc(C(=O)NCc4cccc(C(N)=O)c4)cc32)C1	binding, competition with immobilised ligand	1 µM	100
C[C@@H]1CN(c2cc(-c3nn(C)c4ccc(OC5(C)CC5)cc34)ncn2)C[C@H](C)O1	cell-free assay, competition with immobilised ligand	1 µM	94
O=C(Nc1c[nH]nc1C(=O)NC1CCNCC1)c1cc(F)cc(F)c1	binding, competition with immobilised ligand	1 µM	94
CCN1CCN(Cc2ccc(C(=O)Nc3ccc(C)c(Oc4ccc5c(c4)CC(=O)N5)c3)cc2C(F)(F)F)CC1	binding, competition with immobilised ligand	1 µM	100
CS(=O)(=O)N1CCCC(NC(=O)[C@H](CCC2CCCCC2)NC(=O)c2ccc(CNc3ncnc4c3nnn4-c3ccccc3)cc2)C1 (some centres unmarked)	cell-free assay, competition with immobilised ligand	0.1 µM	73
O=C(NCCCN1CCOCC1)c1ccc(Nc2ncc(Cl)c(-c3ccc(Cl)s3)n2)cc1	binding, competition with immobilised ligand	1 µM	47
c1cncc(-c2cccc(Nc3nccc(NC4CCCCC4)n3)c2)c1	binding, competition with immobilised ligand	10 µM	38
c1cnn2ncc(-c3ccnc(N4CCC45COC5)n3)c2c1	binding	1 µM	83
C[C@@H]1CN(c2cc(-c3n[nH]c4ccc(OC5(C)CC5)cc34)ncn2)C[C@H](C)O1	cell-free assay, competition with immobilised ligand	0.1 µM	100
F[C@@H]1CCN(c2nccc(-c3cnn4ncccc34)n2)C1	binding	1 µM	100
C[C@@H](c1cccc(C#N)c1)n1cc(Cl)cc(C(N)=O)c1=N	cell-free assay, competition with immobilised ligand	1 µM	90
